Source: ChEMBL document CHEMBL5329219, “α-Aminophosphonate inhibitors of metallo-β-lactamases NDM-1 and VIM-2” (RSC Med Chem, 2023)
The source made the active and inactive calls. The rule behind the calls is not given here.

Key:
[1] = tested on: HepG2; test: Cytotoxicity against human HepG2 cells incubated for 24 hrs by resorufin based fluorescence assay; type: toxicity, cell-based; conditions: hepg2, 24 h
How it was run: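 HepG2 cells grown in DMEM with 10% FBS and 1% penicillin–streptomycin at 37 °C, 5% CO2, seeded for exponential growth. Two-fold serial dilutions of compound added at 0.3% v/v final DMSO for 24 h. PrestoBlue viability read as resorufin fluorescence (544/590 nm). Controls were untreated, DMSO-only and 1% SDS. EC50 from three independent experiments.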

[2] = biological target: Metallo-beta-lactamase type 2 (Bacteria) (UniProt C7C422); test: (§1) Inhibition of bacterial metallo-beta-lactamase NDM-1 preincubated for 5 mins followed by imipenem addition by spectrophotometer analysis
How it was run: (§2)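 Purified NDM-1 (10 nM) in 50 mM HEPES pH 7.2 with 100 μM ZnCl2, 2.5% DMSO and 400 μg ml−1 BSA, preincubated with inhibitor (twelve concentrations, 0–800 μM) at 25 °C for 5 min. Reaction started with 100 μM imipenem and absorbance read at 300 nm. Triplicates; IC50 from initial velocities by log[inhibitor] vs. response fit.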

[3] = biological target: Metallo-beta-lactamase type 2 (Bacteria, UniProt C7C422); test: as §1; how it was run: as §2
[4] = tested on: Bacteria; test: Inhibition of bacterial metallo-beta-lactamase VIM-2 preincubated for 5 mins followed by nitrocefin addition by spectrophotometer analysis
How it was run: as §2, with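 “VIM-2 (0.1” for “NDM-1 (10”, “nitrocefin” for “imipenem”, “482” for “300”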

Chain of Metallo-beta-lactamase type 2 (Bacteria) (C7C422 whole entry): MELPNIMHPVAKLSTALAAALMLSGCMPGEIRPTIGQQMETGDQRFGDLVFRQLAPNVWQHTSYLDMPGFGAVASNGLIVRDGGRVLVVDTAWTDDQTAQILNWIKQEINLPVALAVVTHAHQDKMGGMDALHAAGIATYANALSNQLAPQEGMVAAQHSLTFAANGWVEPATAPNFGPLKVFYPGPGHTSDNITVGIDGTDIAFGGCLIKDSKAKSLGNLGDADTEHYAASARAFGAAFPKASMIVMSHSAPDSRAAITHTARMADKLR
Chain of Metallo-beta-lactamase type 2 (C7C422 whole entry): as above

## Cl.O=C(NC(C1CCCCN1)P(=O)(O)O)c1csc2c1CCCC2 (stereo not drawn)
[1]
  Activity: Non-Toxic
[2]
  inhibition: inactive
[3]
  IC50: 76 µM

## Cl.O=C(NC(C1CCCCN1)P(=O)(O)O)c1csc2ccccc12 (stereo in doubt; form 1)
[1]
  Activity: Non-Toxic

## O=C(NC(C1CCCCN1)P(=O)(O)O)c1scc2c1CCCC2 (stereo in doubt; form 1)
[2]
  inhibition: inactive

## Cc1[nH]c(=S)sc1CC(=O)NC(C1CCCCN1)P(=O)(O)O.Cl (stereo in doubt; form 1)
[1]
  Activity: Non-Toxic

## Cl.O=C(NC(C1CCCCN1)P(=O)(O)O)c1cc2ccccc2s1 (stereo not drawn)
[1]
  Activity: Non-Toxic

## Cl.O=C(NC(C1CCCCN1)P(=O)(O)O)c1cccs1 (stereo not drawn)
[1]
  Activity: Non-Toxic

## Cl.O=C(Cc1ccsc1)NC(C1CCCCN1)P(=O)(O)O (stereo not drawn)
[1]
  Activity: Non-Toxic
[4]
  inhibition: inactive

## Cc1[nH]c(=S)sc1CC(=O)NC(C1CCCCN1)P(=O)(O)O (stereo in doubt; form 1)
[2]
  inhibition: inactive

## O=C(NC(C1CCCCN1)P(=O)(O)O)c1cc2c(s1)CCCC2 (stereo in doubt; form 2)
[2]
  inhibition: inactive

## Cl.O=C(Cc1cccs1)NC(C1CCCCN1)P(=O)(O)O (stereo not drawn)
[1]
  Activity: Non-Toxic
[4]
  inhibition: inactive

## Cl.O=C(NC(C1CCCCN1)P(=O)(O)O)c1cc2c(s1)CCCC2 (stereo in doubt; form 1)
[1]
  Activity: Non-Toxic

## Cl.O=C(Cc1csc2ccccc12)NC(C1CCCCN1)P(=O)(O)O (stereo not drawn)
[1]
  Activity: Non-Toxic
[4]
  inhibition: inactive

## O=C(NC(C1CCCCN1)P(=O)(O)O)c1scc2c1CCCC2 (stereo in doubt; form 2)
[2]
  inhibition: inactive

## Cc1[nH]c(=S)sc1CC(=O)NC(C1CCCCN1)P(=O)(O)O (stereo in doubt; form 2)
[2]
  inhibition: inactive
[4]
  inhibition: inactive

## Cl.O=C(Cc1cc2ccccc2s1)NC(C1CCCCN1)P(=O)(O)O (stereo not drawn)
[1]
  Activity: Non-Toxic
[2]
  inhibition: inactive
[3]
  IC50: 22.4 µM

## Cl.O=C(NC(C1CCCCN1)P(=O)(O)O)c1ccsc1 (stereo not drawn)
[1]
  Activity: Non-Toxic

## O=C(NC(C1CCCCN1)P(=O)(O)O)c1cc2c(s1)CCCC2 (stereo in doubt; form 1)
[2]
  inhibition: inactive

## O=C(NC(C1CCCCN1)P(=O)(O)O)c1csc2ccccc12 (stereo in doubt; form 2)
[2]
  inhibition: inactive

## O=C(NC(C1CCCCN1)P(=O)(O)O)c1csc2ccccc12 (stereo in doubt; form 1)
[2]
  inhibition: inactive

## Cl.O=C(NC(C1CCCCN1)P(=O)(O)O)c1scc2c1CCCC2 (stereo in doubt; form 1)
[1]
  Activity: Non-Toxic
